Measurements as given in article PMC6189524 (Journal of Functional Foods, 2018).

Experiments:
[1] = Human bioavailability study: 24 h urinary excretion; type: in vivo; settings: humans; for 24 h urinary excretion, Snack: after 75 g baked snack; for 24 h urinary excretion, Snack / 24 h urinary excretion, Vegetable meal: per mg intake of corresponding compound; for 24 h urinary excretion, Vegetable meal: after 461 g vegetable meal
Method in brief: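 Adult volunteers fasted overnight (≥10 h), then gave a fasted blood sample and spot urine. Each study meal was eaten within a targeted 15 min under nurse supervision. Urine was collected over 24 h postprandially, extracted liquid-liquid and analysed by LCMS for aglycones plus glucuronide, glucoside and sulfate conjugates. Results were expressed per mg intake, and the two meals were compared by paired t-test.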

[2] = Determination of phytochemicals in food products; settings: for change during the baking process (dough to final product): snack ratio broccoli:onion:carrot:parsley = 2.1:5.5:11.4:1
Caco-2/TC7 cells = test: Uptake of quercetin and apigenin by Caco-2/TC7 cells from digestates; type: in vitro ADME; settings: all digestates and DMEM-only control; p < 0.05
Method in brief: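 Clear supernatants from simplified simulated stomach/small-intestine digestion (with amylase) were diluted 1:1 in DMEM and applied to Caco-2/TC7 cells; DMEM with 40 µM quercetin or apigenin served as control. Uptake was summed from metabolites in medium, metabolites in cells and aglycone in cells, and the rate was this total divided by time. Mean ± SD, n = 3.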

Caco-2/TC7 monolayer = test: Transport; type: in vitro ADME; settings: p < 0.05
Method in brief: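 Snack or vegetable-mix samples went through a simplified simulated gastric/small-intestinal digestion including amylase, run to completion and centrifuged to clear supernatant. Supernatant mixed 1:1 with DMEM was applied to Caco-2/TC7 monolayers; DMEM with 40 µM quercetin or apigenin served as the buffer control. Papp = (dQ/dt)/(Co·A), from total basolateral metabolites plus aglycone; mean ± SD, n = 3.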

[3] = ref Rothwell, Day, & Morgan, 2005; cited from earlier work
[4] = In vitro gastric-duodenal digestion; type: in vitro ADME; settings: both snack and vegetable meals

Row | Structure (SMILES) | 24 h urinary excretion, Difference (absolute) vegetable meal vs snack [1] | 24 h urinary excretion, Snack [1] | 24 h urinary excretion, Vegetable meal [1] | urinary levels in 24 h urine, snack versus vegetable meal (paired t-test) [1] | other results
1 | O=c1cc(-c2ccc(O)cc2)oc2cc(O[C@@H]3O[C@H](CO)[C@@H](O)[C@H](O)[C@H]3O)cc(O)c12 [A-7-Glc, apigenin-7-O-glucoside] | 0.05 nmol per mg intake | 0.15 ± 0.4 nmol/mg intake | 0.21 ± 0.3 nmol/mg intake | – | –
2 | O=C(O)[C@H]1O[C@@H](Oc2cc(O)c3c(=O)cc(-c4ccc(O)cc4)oc3c2)[C@H](O)[C@@H](O)[C@@H]1O [A-7-GlcA] | 0.99 nmol per mg intake | 6.32 ± 8.1 nmol/mg intake | 5.33 ± 6.6 nmol/mg intake | – | –
3 | COc1cc(-c2oc3cc(O)cc(O)c3c(=O)c2O[C@@H]2O[C@H](C(=O)O)[C@@H](O)[C@H](O)[C@H]2O)ccc1O [IR-3-GlcA, isorhamnetin-3-glucuronide] | 1.07 nmol per mg intake | 1.60 ± 2.0 nmol/mg intake | 2.67 ± 2.7 nmol/mg intake | significantly differed | –
4 | O=c1c(O[C@@H]2O[C@H](CO)[C@@H](O)[C@H](O)[C@H]2O)c(-c2ccc(O)c(O)c2)oc2cc(O)cc(O)c12 [Quercetin-3-Glc, quercetin-3-O-glucoside] | 0.03 nmol per mg intake | 0.04 ± 0.1 nmol/mg intake | 0.07 ± 0.1 nmol/mg intake | – | –
5 | O=C(O)[C@H]1O[C@@H](Oc2c(-c3ccc(O)c(O)c3)oc3cc(O)cc(O)c3c2=O)[C@H](O)[C@@H](O)[C@@H]1O [Quercetin-3-GlcA, quercetin-3-glucuronide] | 0.23 nmol per mg intake | 4.17 ± 3.3 nmol/mg intake | 4.40 ± 2.5 nmol/mg intake | – | –
6 | O=c1c(OS(=O)(=O)O)c(-c2ccc(O)c(O)c2)oc2cc(O)cc(O)c12 [Quercetin-3-sulfate] | 0.79 nmol per mg intake | 2.58 ± 1.9 nmol/mg intake | 3.36 ± 1.8 nmol/mg intake | – | –
7 | CC(=O)N[C@@H](CSC(=S)NCCCC[S+](C)[O-])C(=O)O (stereo partly drawn) [Sulforaphane-NAC, sulforaphane-N-acetyl-cysteine] | 236.4 nmol per mg intake | 272.17 ± 280.8 nmol/mg intake | 508.54 ± 450.9 nmol/mg intake | approached significance | –
8 | C[S+]([O-])CCCCN=C=S (stereo not drawn) [Sulforaphane] | 7.47 nmol per mg intake | 36.25 ± 27.9 nmol/mg intake | 43.72 ± 44.2 nmol/mg intake | – | –
9 | O=c1cc(-c2ccc(O)cc2)oc2cc(O)cc(O)c12 [apigenin] | 0.19 nmol per mg intake | 3.37 ± 6.6 nmol/mg intake | 3.55 ± 4.6 nmol/mg intake | not significantly different | change during the baking process (dough to final product) [2]: +6%; rate of uptake compared to quercetin (Caco-2/TC7 cells): significantly higher; Papp compared to quercetin (Caco-2/TC7 monolayer): higher; lipophilicity compared to quercetin [3]: higher lipophilicity
10 | C[S+]([O-])CCCC/C(=N\OS(=O)(=O)O)S[C@@H]1O[C@H](CO)[C@@H](O)[C@H](O)[C@H]1O (stereo partly drawn) [glucoraphanin] | – | – | – | not significantly different | change during the baking process (dough to final product) [2]: −14%
11 | CC1=C[C@H](O)CC(C)(C)[C@H]1/C=C/C(C)=C/C=C/C(C)=C/C=C/C=C(C)/C=C/C=C(C)/C=C/C1=C(C)C[C@@H](O)CC1(C)C [lutein] | – | – | – | – | present in the liquid phase after in vitro digestion [4]: around 0.4 mg
12 | O=c1c(O)c(-c2ccc(O)c(O)c2)oc2cc(O)cc(O)c12 [quercetin] | 0.38 nmol per mg intake | 0.34 ± 0.7 nmol/mg intake | 0.72 ± 1.3 nmol/mg intake | not significantly different | change during the baking process (dough to final product) [2]: +12%
13 | CC1=C(/C=C/C(C)=C/C=C/C(C)=C/C=C/C=C(C)/C=C/C=C(C)/C=C/C2=C(C)CCCC2(C)C)C(C)(C)CCC1 [β-carotene] | – | – | – | – | yield in the final product ([2]; dough with only carrots, after baking): 31.8 % (w/w); threshold value above which lost during the baking process ([2]; final snack product): 10–13 mg per 100 g dry matter; present in the liquid phase after in vitro digestion [4]: no detectable
